Source: PubChem (several laboratories)
Beta2AR agonist – beta2AR agonists driving receptor internalization, primary screen, cell-based, FAP fluorogen, flow cytometry. Beta-2 adrenergic receptor (Homo sapiens), P07550. Am2.2-beta2AR cells. response, % (no concentration beside the values). 340,000 tested, 0.43% active. AID 504454, 2011;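 active means response above a set limit, near 3 SD of response in nonfluorescent compounds, cut at about 42% in these data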
APJ ag – agonists of human apelin receptor APJ, primary screen, CHO-K1 cells, PathHunter beta-arrestin, luminescence; 0% DMSO wells, 100% apelin; activation, % at 20 µM; 330,000 tested, 0.11% active; P35414;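 active means activation more than six SD over the plate average, tested at 20 µM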
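Assay system: CHO-K1 APJ beta-arrestin complementation cell line / Compound: single test compound dose, 20 µM final, 1% DMSO / Times: overnight seeding, 90 min compound at 25 °C, 1 h detection / Technique: beta-gal luminescence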
CXCR6 inh – CXCR6 receptor inhibitors, primary screen, cell-based, beta-arrestin, luminescence, CHO-K1 PathHunter, 1536-well; C-X-C chemokine receptor type 6 (Homo sapiens), O00574; inhibition, % at 20 µM; 360,000 tested, 0.36% active; AID 602244, 2012; in the data active means inhibition above about 34%, passing the limit was not always enough;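 further: antagonist mode with CXCL16 agonist at 10 nM final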
Target sequence (O00574 whole entry, looked up): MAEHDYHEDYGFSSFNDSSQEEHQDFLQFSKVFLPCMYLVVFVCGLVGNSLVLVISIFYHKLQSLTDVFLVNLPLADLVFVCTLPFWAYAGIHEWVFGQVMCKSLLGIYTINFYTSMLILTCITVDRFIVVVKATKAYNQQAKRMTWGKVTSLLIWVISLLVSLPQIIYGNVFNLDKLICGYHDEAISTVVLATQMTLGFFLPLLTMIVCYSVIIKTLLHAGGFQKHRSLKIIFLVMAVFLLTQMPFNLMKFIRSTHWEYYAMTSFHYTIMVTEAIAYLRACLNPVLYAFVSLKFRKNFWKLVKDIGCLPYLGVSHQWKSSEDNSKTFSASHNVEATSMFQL
CCR6 antag – CCR6 receptor antagonists, primary screen, cell-based, CHO-K1, luminescence, beta-arrestin, uHTS; inhibition, % at 20 µM; 340,000 tested, 0.49% active; C-C chemokine receptor type 6 (Homo sapiens), P51684; CHO-K1 CCR6 PathHunter beta-arrestin, CCL20-stimulated;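 active means compounds whose inhibition of the agonist-driven luminescence signal at 20 µM reaches about 50%, limit read from the data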;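 further: cells stimulated with CCL20 at 14 nM final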
EBI2 antag – EBI2 receptor antagonists, beta-arrestin recruitment, primary screen, cell-based, luminescence, 7a,25-OHC stimulation, uHTS; inhibition, % at 5 µM; 360,000 tested, 0.81% active; AID 651636, 2012; 7a,25-OHC stimulated; in the data active means inhibition above about 38%;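 further: enzyme fragment complementation signal reports receptor beta-arrestin coupling in cells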
APJ antagonist – antagonists of human apelin receptor APJ, primary screen, CHO-K1 cells, beta-arrestin complementation, luminescence | P35414 | inhibition, % at 20 µM | 330,000 tested, 0.32% active | AID 2521, 2010;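 active means inhibition above about 40% at 20 µM, limit read from the data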;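 further: cells challenged with 10 nM apelin-13 agonist together with compound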
CXCR6 confirm – CXCR6 receptor antagonists, confirmation, cell-based, single concentration, beta-arrestin, luminescence; shares compounds with CXCR6 inh; CHO-K1 CXCR6 PathHunter beta-arrestin; inhibition, % at 20 µM; 700 tested, 65% active;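 active means mean inhibition over four retests above 40%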;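 further: receptor stimulated with 10 nM CXCL16 agonist; beta-galactosidase fragment complementation upon beta-arrestin recruitment to receptor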
Large screens that a line does not name were inactive (follow-up assays come after a bar, where shown). Compounds with a hit are over-represented: about 1.8% of the library has one in this group of screens.

O=C1OC(c2cccs2)=N/C1=C\c1ccc(-c2cccc(Cl)c2)o1	none
Cn1cccc1Cc1nnc(SCC(=O)N2CCCC2)n1CCc1ccccc1	none
CCc1ncc(CN2CCCC(C(=O)Nc3cccc(-c4ccc(F)cc4)c3)C2)cn1 (configuration not stated)	none
COc1ccc(-c2cc(C)no2)cc1S(=O)(=O)N1CC(=O)Nc2ccccc21	none
Cc1cccc(N=Cc2cc(Br)cc(Cl)c2O)c1	CXCR6 inh 54 | CXCR6 confirm inactive
O=[N+]([O-])c1cc(-c2ncccn2)c([N+](=O)[O-])s1	CXCR6 inh 56, CCR6 antag 85 | CXCR6 confirm 73
C[C@H]1CN([C@@H](C)CO)C(=O)CCCn2nncc2CO[C@H]1CN(C)S(=O)(=O)c1ccc(F)cc1	none (no result: Beta2AR agonist, APJ ag, CCR6 antag, APJ antagonist)
O=C1OCCN1C(=O)[C@H]1[C@H](c2ccc(Cl)cc2)C(c2ccc(F)cc2)=NN1c1ccc(Br)cc1	CXCR6 inh 38 (no result: APJ ag, APJ antagonist) | CXCR6 confirm inactive
COc1ccc(C(=O)Nc2nc(C)cc(C)n2)cc1[N+](=O)[O-]	none
COc1cc(C(=O)NC2CC3CCCC(C2)N3CC(=O)Nc2ccccc2)cc(OC)c1OC (configuration not stated)	CXCR6 inh 62 | CXCR6 confirm 69
Cc1nn(-c2nc3ccccc3[nH]2)c(N)c1-c1ccccc1	CXCR6 inh 49 (no result: CCR6 antag) | CXCR6 confirm 53
CC1(c2ccc3ccccc3c2)NC(=O)N(CC(=O)Nc2ncccc2O)C1=O (configuration not stated)	none
O=C(NC(=S)Nc1ccc([N+](=O)[O-])cc1)c1ccco1	CXCR6 inh 42 (no result: Beta2AR agonist, APJ ag, CCR6 antag, APJ antagonist) | CXCR6 confirm inactive
CN(C)/C=C/c1oc2ccc(O)cc2c1[N+](=O)[O-]	CXCR6 inh 42, CCR6 antag 61, APJ antagonist 49 | CXCR6 confirm 66
O=C(CCCN1C(=O)c2ccccc2C1=O)Nc1ccccc1C(=O)N1CCOCC1	CXCR6 inh 66 | CXCR6 confirm inactive
CC(=NO)C1CCC2C3CCC4=CC(=NO)CCC4(C)C3C(O)CC12C (configuration not stated)	CXCR6 inh 44, CCR6 antag 57 (no result: APJ ag, APJ antagonist) | CXCR6 confirm 57
CCCCn1nnnc1C(c1cc2ccccc2o1)N1CCCC1 (configuration not stated)	none (no result: Beta2AR agonist, APJ ag, CCR6 antag, APJ antagonist)
COc1ccc(-c2csc(N3C(=O)CNC3=S)n2)cc1	CXCR6 inh 43, CCR6 antag 60 (no result: APJ ag, APJ antagonist) | CXCR6 confirm inactive
O=C(COc1ccccc1Br)Nc1ccc(S(=O)(=O)N2CCCC2)cc1	none
O=C(Cc1ccc(NC(=O)C2CCCN(C(=O)C3CCCCC3)C2)cc1)Nc1cccc(C(=O)N2CCCC2)c1 (configuration not stated)	CXCR6 inh 91 (no result: APJ ag, APJ antagonist) | CXCR6 confirm inactive
C=C1C(=O)[C@]23C[C@H]1CCC2[C@@]1(C)C(C[C@@H]3O)[C@](C)(C(=O)OC)CC[C@@H]1O (some centres not stated)	CXCR6 inh 55 (no result: Beta2AR agonist, APJ ag, CCR6 antag, APJ antagonist) | CXCR6 confirm 70
CCOC(=O)N1CCN(c2ncnc3c2[nH]c2ccc(F)cc23)CC1	none
Cc1ccc(/C=N/Nc2ccnc3cc(Cl)ccc23)c(C)c1	none
CC(=O)c1nn(-c2ccccc2)cc1C(=O)c1ccc(Br)cc1	none
COc1ccc(-c2ccc(CN3C(CC(C)C)C(=O)N(Cc4cn(CC5CCCCC5)nn4)CCS3(=O)=O)cc2)cc1OC (configuration not stated)	none (no result: Beta2AR agonist, APJ ag, CCR6 antag, APJ antagonist)
CC(C)(C)OC(=O)N1CCN(C(c2ccnc3ccccc23)c2nnnn2-c2ccc3c(c2)OCCO3)CC1 (configuration not stated)	none (no result: Beta2AR agonist, APJ ag, CCR6 antag, APJ antagonist)
CC1(C(=O)Nc2cccc3c2CCCC3)CCN1C(=O)c1cccc(F)c1 (configuration not stated)	none (no result: Beta2AR agonist, APJ ag, CCR6 antag, APJ antagonist)
